Experimental data as given in ChEMBL document CHEMBL1149103, “Anticonvulsant activity of phenylmethylenehydantoins: a structure-activity relationship study” (2004).

Columns and labels:
[1] = species on record: Mus musculus; assay: Anticonvulsant activity measured as effective dose required to produce a response score of 2.5 in MES assay on mice; assay type: functional
In short: (§1)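 Male Swiss albino mice ([…]), pre-screened by passing a 5 min rotorod test. Compound in DMSO given ip, starting at 100 mg/kg, later doses raised or lowered to complete the dose-activity profile. After 30 min, 45 mA ([…]) for 0.2 s via auricular electrodes. Seizure scored 1 (no protection) to 4 (full), averaged over 5-6 mice per dose. Effective dose taken as the dose giving a score of 2.5; log value used for QSAR.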

[2] = species on record: Mus musculus; assay: Anticonvulsant activity expressed as log(1/EDMES(2.5)) in MES assay on mice that responded a score of 2.5; assay type: functional; in short: as §1

## O=C1NC(=O)/C(=C/c2ccc(-c3ccccc3)cc2)N1
[1]
  EDMES(2.5): >200 mg/kg
[2]
  Log 1/EDMES(2.5): -2.3

## O=C1NC(=O)/C(=C/c2ccc(C(F)(F)F)cc2)N1
[1]
  EDMES(2.5): 64 mg/kg
[2]
  Log 1/EDMES(2.5): -1.81

## Cc1cccc(/C=C2\NC(=O)NC2=O)c1
[1]
  EDMES(2.5): 74 mg/kg
[2]
  Log 1/EDMES(2.5): -1.87

## CN(C)c1ccc(/C=C2\NC(=O)NC2=O)cc1
[1]
  EDMES(2.5): >200 mg/kg
[2]
  Log 1/EDMES(2.5): -2.3

## COc1ccccc1/C=C1\NC(=O)NC1=O
[1]
  EDMES(2.5): 84 mg/kg
[2]
  Log 1/EDMES(2.5): -1.92

## CC(C)(C)c1ccc(/C=C2\NC(=O)NC2=O)cc1
[1]
  EDMES(2.5): >200 mg/kg
[2]
  Log 1/EDMES(2.5): -2.3

## O=C1NC(=O)/C(=C/C2CCCCC2)N1
[1]
  EDMES(2.5): 156 mg/kg
[2]
  Log 1/EDMES(2.5): -2.19

## Cc1ccc(/C=C2\NC(=O)NC2=O)cc1
[1]
  EDMES(2.5): >200 mg/kg
[2]
  Log 1/EDMES(2.5): -2.3

## O=C1NC(=O)/C(=C/c2ccccc2F)N1
[1]
  EDMES(2.5): >200 mg/kg
[2]
  Log 1/EDMES(2.5): -2.3

## O=C1NC(=O)/C(=C/c2ccccn2)N1
[1]
  EDMES(2.5): 141 mg/kg
[2]
  Log 1/EDMES(2.5): -2.15

## CCCCOc1ccc(/C=C2\NC(=O)NC2=O)cc1
[1]
  EDMES(2.5): >200 mg/kg
[2]
  Log 1/EDMES(2.5): -2.3

## O=C1NC(=O)/C(=C/c2cccc3ccccc23)N1
[1]
  EDMES(2.5): >200 mg/kg
[2]
  Log 1/EDMES(2.5): -2.3

## O=C1NC(=O)/C(=C\c2c(Cl)cccc2Cl)N1
[1]
  EDMES(2.5): 72 mg/kg
[2]
  Log 1/EDMES(2.5): -1.86

## CC(C)c1ccc(/C=C2\NC(=O)NC2=O)cc1
[1]
  EDMES(2.5): 80 mg/kg
[2]
  Log 1/EDMES(2.5): -1.9

## O=C1NC(=O)/C(=C/c2ccc(Cl)cc2Cl)N1
[1]
  EDMES(2.5): >200 mg/kg
[2]
  Log 1/EDMES(2.5): -2.3

## O=C1NC(=O)/C(=C/c2cccc([N+](=O)[O-])c2)N1
[1]
  EDMES(2.5): >200 mg/kg
[2]
  Log 1/EDMES(2.5): -2.3

## O=C1NC(=O)/C(=C/c2ccc(Cl)cc2)N1
[1]
  EDMES(2.5): >200 mg/kg
[2]
  Log 1/EDMES(2.5): -2.3

## O=C1NC(=O)/C(=C/c2ccc(F)cc2)N1
[1]
  EDMES(2.5): >200 mg/kg
[2]
  Log 1/EDMES(2.5): -2.3

## Cc1ccc(/C=C2\NC(=O)NC2=O)c(C)c1
[1]
  EDMES(2.5): 39 mg/kg
[2]
  Log 1/EDMES(2.5): -1.59

## Cc1cc(C)c(/C=C2/NC(=O)NC2=O)c(C)c1
[1]
  EDMES(2.5): 28 mg/kg
[2]
  Log 1/EDMES(2.5): -1.45

## O=C1NC(=O)/C(=C/c2cccc(C(F)(F)F)c2)N1
[1]
  EDMES(2.5): 115 mg/kg
[2]
  Log 1/EDMES(2.5): -2.06

## O=C1NC(=O)/C(=C/c2ccccc2OCc2ccccc2)N1
[1]
  EDMES(2.5): >200 mg/kg
[2]
  Log 1/EDMES(2.5): -2.3

## CCCCc1ccc(/C=C2\NC(=O)NC2=O)cc1
[1]
  EDMES(2.5): 121 mg/kg
[2]
  Log 1/EDMES(2.5): -2.08

## CCc1ccc(/C=C2\NC(=O)NC2=O)cc1
[1]
  EDMES(2.5): 74 mg/kg
[2]
  Log 1/EDMES(2.5): -1.87

## COc1cccc(/C=C2\NC(=O)NC2=O)c1
[1]
  EDMES(2.5): >200 mg/kg
[2]
  Log 1/EDMES(2.5): -2.3

## COc1ccc(/C=C2\NC(=O)NC2=O)cc1
[1]
  EDMES(2.5): >200 mg/kg
[2]
  Log 1/EDMES(2.5): -2.3

## O=C1NC(=O)/C(=C/c2ccc3ccccc3c2)N1
[1]
  EDMES(2.5): >200 mg/kg
[2]
  Log 1/EDMES(2.5): -2.3

## O=C1NC(=O)/C(=C/c2ccc([N+](=O)[O-])cc2)N1
[1]
  EDMES(2.5): >200 mg/kg
[2]
  Log 1/EDMES(2.5): -2.3

## O=C1NC(=O)/C(=C/c2c[nH]c3ccccc23)N1
[1]
  EDMES(2.5): >200 mg/kg
[2]
  Log 1/EDMES(2.5): -2.3

## CCCOc1ccc(/C=C2\NC(=O)NC2=O)cc1
[1]
  EDMES(2.5): 77 mg/kg
[2]
  Log 1/EDMES(2.5): -1.89

## O=C1NC(=O)/C(=C/c2cccc(Oc3ccccc3)c2)N1
[1]
  EDMES(2.5): >200 mg/kg
[2]
  Log 1/EDMES(2.5): -2.3

## O=C1NC(=O)/C(=C/c2ccco2)N1
[1]
  EDMES(2.5): 167 mg/kg
[2]
  Log 1/EDMES(2.5): -2.22

## Cc1ccccc1/C=C1\NC(=O)NC1=O
[1]
  EDMES(2.5): 59 mg/kg
[2]
  Log 1/EDMES(2.5): -1.77

## O=C1NC(=O)/C(=C/c2ccccc2)N1
[1]
  EDMES(2.5): 125 mg/kg
[2]
  Log 1/EDMES(2.5): -2.1

## O=C1NC(=O)/C(=C/c2cccc(Cl)c2)N1
[1]
  EDMES(2.5): 82 mg/kg
[2]
  Log 1/EDMES(2.5): -1.91

## COc1ccc(/C=C2\NC(=O)NC2=O)c(OC)c1
[1]
  EDMES(2.5): 175 mg/kg
[2]
  Log 1/EDMES(2.5): -2.24

## Cc1cc(C)c(/C=C2\NC(=O)NC2=O)cc1C
[1]
  EDMES(2.5): >200 mg/kg
[2]
  Log 1/EDMES(2.5): -2.3

## O=C1NC(=O)/C(=C/c2ccccc2C(F)(F)F)N1
[1]
  EDMES(2.5): >200 mg/kg
[2]
  Log 1/EDMES(2.5): -2.3

## O=C1NC(=O)/C(=C/c2cccc(O)c2)N1
[1]
  EDMES(2.5): >200 mg/kg
[2]
  Log 1/EDMES(2.5): -2.3

## O=C1NC(=O)/C(=C/c2cccc(Br)c2)N1
[1]
  EDMES(2.5): 89 mg/kg
[2]
  Log 1/EDMES(2.5): -1.95

## O=C1NC(=O)/C(=C/c2ccccc2Br)N1
[1]
  EDMES(2.5): >200 mg/kg
[2]
  Log 1/EDMES(2.5): -2.3

## O=C1NC(=O)/C(=C/c2ccccc2Cl)N1
[1]
  EDMES(2.5): 198 mg/kg
[2]
  Log 1/EDMES(2.5): -2.3

## O=C1NC(=O)/C(=C/c2ccc3[nH]c4ccccc4c3c2)N1
[1]
  EDMES(2.5): >200 mg/kg
[2]
  Log 1/EDMES(2.5): -2.3

## O=C1NC(=O)/C(=C/c2ccc(OCc3ccccc3)cc2)N1
[1]
  EDMES(2.5): 157 mg/kg
[2]
  Log 1/EDMES(2.5): -2.2

## O=C1NC(=O)/C(=C/c2ccccc2O)N1
[1]
  EDMES(2.5): >200 mg/kg
[2]
  Log 1/EDMES(2.5): -2.3

## O=C1NC(=O)/C(=C/c2cccc(F)c2)N1
[1]
  EDMES(2.5): 172 mg/kg
[2]
  Log 1/EDMES(2.5): -2.24

## O=C1NC(=O)/C(=C/c2ccc(F)c(F)c2)N1
[1]
  EDMES(2.5): 121 mg/kg
[2]
  Log 1/EDMES(2.5): -2.08

## CCOc1ccccc1/C=C1\NC(=O)NC1=O
[1]
  EDMES(2.5): >200 mg/kg
[2]
  Log 1/EDMES(2.5): -2.3

## CCN(CC)c1ccc(/C=C2\NC(=O)NC2=O)cc1
[1]
  EDMES(2.5): >200 mg/kg
[2]
  Log 1/EDMES(2.5): -2.3

## CCOc1ccc(/C=C2\NC(=O)NC2=O)cc1
[1]
  EDMES(2.5): 107 mg/kg
[2]
  Log 1/EDMES(2.5): -2.03

## O=C1NC(=O)/C(=C/c2cccs2)N1
[1]
  EDMES(2.5): >200 mg/kg
[2]
  Log 1/EDMES(2.5): -2.3

## N#Cc1ccc(/C=C2\NC(=O)NC2=O)cc1
[1]
  EDMES(2.5): >200 mg/kg
[2]
  Log 1/EDMES(2.5): -2.3

## O=C1NC(=O)/C(=C/c2ccc(Br)cc2)N1
[1]
  EDMES(2.5): >200 mg/kg
[2]
  Log 1/EDMES(2.5): -2.3

## O=C1NC(=O)/C(=C/c2ccc(O)cc2)N1 [4-HYDROXYPHENYLMETHYLENE HYDANTOIN]
[1]
  EDMES(2.5): >200 mg/kg
[2]
  Log 1/EDMES(2.5): -2.3

## O=C1NC(=O)C(c2ccccc2)(c2ccccc2)N1 [PHENYTOIN]
[1]
  EDMES(2.5): 30 mg/kg
[2]
  Log 1/EDMES(2.5): -1.48
